We go through two compounds from ChEMBL document CHEMBL1681732, “Synthesis and SAR of sulfoxide substituted carboxyquinolines as NK3 receptor antagonists” (Bioorg Med Chem Lett, 2011).

The target in one data set is T1, Neuromedin-K receptor (Homo sapiens, UniProt P29371).
T1 sequence (P29371 whole entry): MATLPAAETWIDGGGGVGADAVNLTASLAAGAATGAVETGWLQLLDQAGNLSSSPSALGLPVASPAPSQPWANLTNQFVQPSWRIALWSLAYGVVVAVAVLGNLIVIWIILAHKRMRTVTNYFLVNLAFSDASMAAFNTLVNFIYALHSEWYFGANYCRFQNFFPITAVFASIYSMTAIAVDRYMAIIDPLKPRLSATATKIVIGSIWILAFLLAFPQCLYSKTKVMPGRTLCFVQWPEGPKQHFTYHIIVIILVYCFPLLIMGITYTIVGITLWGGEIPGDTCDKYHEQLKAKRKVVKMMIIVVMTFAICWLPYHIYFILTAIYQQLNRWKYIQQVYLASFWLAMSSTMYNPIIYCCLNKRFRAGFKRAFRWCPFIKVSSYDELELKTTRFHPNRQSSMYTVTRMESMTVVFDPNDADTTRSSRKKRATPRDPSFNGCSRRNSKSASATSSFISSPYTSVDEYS
Put plainly: Antagonist activity at human NK3 receptor expressed in CHO cells assessed as inhibition of senktide-induced calcium flux by FLIPR assay. The data set is classed as functional, cell-based. Put shortly:
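FLIPR functional assay in CHO cells stably expressing human recombinant NK3 receptor. EC50 given as mean ± SEM (n ≥ 2), or as a single value where n = 1. Tested as 1:1 diastereomer mixtures unless marked as a single isomer.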

Data set [1] can be described thus: Selectivity ratio of EC50 for human NK3 receptor to EC50 for NK1 receptor.
Data set [2] can be described thus: Selectivity ratio of EC50 for human NK3 receptor to EC50 for NK2 receptor.
Data set [3] in a line: Equilibrium solubility of the compound. The data set is classed as physicochemical.
Data set [4] concerns MDR1. As to the kind of experiment: Apparent permeability across MDCK cells expressing human MDR1. The data set is classed as ADME, cell-based, Canis lupus familiaris. To be noted: dog, MDCK-MDR1. Put shortly: (§1)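 Permeability measured in MDCK cells expressing human MDR1. Papp is expressed in 10^-6 cm/s and reported together with the efflux ratio.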
In data set [5] the test system is MDR1. Put plainly: Efflux ratio of permeability in MDCK cells expressing human MDR1. The data set is classed as ADME, cell-based, Canis lupus familiaris. To be noted: dog, MDCK-MDR1. Put shortly: as §1
Data set [6] in a line: Intrinsic clearance in human liver microsomes assessed per mg of protein. The class given is ADME, Microsome.
Data set [7] in a line: Lipophilicity, log D of the compound. To be noted: octanol/water. The class given is physicochemical.
Data set [8] deals with Voltage-gated inwardly rectifying potassium channel KCNH2 (Homo sapiens, UniProt Q12809). Put plainly: Inhibition of human ERG.
Data set [9] in a line: Ratio of drug level in brain to plasma in rat at 3 umol/kg, iv after 1 hr. Conditions: brain and plasma, read-out: BPR. The data set is classed as ADME, organism-based. Put shortly:
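Rat dosed iv at 3 µmol/kg. Total brain and plasma levels taken 1 h post dose, and their ratio reported.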

Data set [10] is described as follows: Oral bioavailability in rat. The class given is ADME, organism-based. Conditions: in vivo.
The nature of data set [11]: Clearance in rat plasma. The class given is ADME, organism-based.
Data set [12] is described as follows: Half life in rat. The data set is classed as ADME, organism-based. To be noted: in vivo.
A further data set relates to Gerbillinae. As to the kind of experiment: Reversal of senktide-induced locomotor activity in ip dosed gerbil. The data set is classed as functional.
Data set [13] can be described thus: Oral bioavailability in dog. To be noted: in vivo. The class given is ADME, organism-based, Canis lupus familiaris.
Data set [14] is described as follows: Plasma clearance in dog. The class given is ADME, organism-based, Canis lupus familiaris.
A short description of data set [15]: Half life in dog. The class given is ADME, organism-based, Canis lupus familiaris. To be noted: in vivo.

Values after ≈ are worked out from the molar mass of the structure shown.

Voltage-gated inwardly rectifying potassium channel KCNH2, sequence (Q12809 whole entry): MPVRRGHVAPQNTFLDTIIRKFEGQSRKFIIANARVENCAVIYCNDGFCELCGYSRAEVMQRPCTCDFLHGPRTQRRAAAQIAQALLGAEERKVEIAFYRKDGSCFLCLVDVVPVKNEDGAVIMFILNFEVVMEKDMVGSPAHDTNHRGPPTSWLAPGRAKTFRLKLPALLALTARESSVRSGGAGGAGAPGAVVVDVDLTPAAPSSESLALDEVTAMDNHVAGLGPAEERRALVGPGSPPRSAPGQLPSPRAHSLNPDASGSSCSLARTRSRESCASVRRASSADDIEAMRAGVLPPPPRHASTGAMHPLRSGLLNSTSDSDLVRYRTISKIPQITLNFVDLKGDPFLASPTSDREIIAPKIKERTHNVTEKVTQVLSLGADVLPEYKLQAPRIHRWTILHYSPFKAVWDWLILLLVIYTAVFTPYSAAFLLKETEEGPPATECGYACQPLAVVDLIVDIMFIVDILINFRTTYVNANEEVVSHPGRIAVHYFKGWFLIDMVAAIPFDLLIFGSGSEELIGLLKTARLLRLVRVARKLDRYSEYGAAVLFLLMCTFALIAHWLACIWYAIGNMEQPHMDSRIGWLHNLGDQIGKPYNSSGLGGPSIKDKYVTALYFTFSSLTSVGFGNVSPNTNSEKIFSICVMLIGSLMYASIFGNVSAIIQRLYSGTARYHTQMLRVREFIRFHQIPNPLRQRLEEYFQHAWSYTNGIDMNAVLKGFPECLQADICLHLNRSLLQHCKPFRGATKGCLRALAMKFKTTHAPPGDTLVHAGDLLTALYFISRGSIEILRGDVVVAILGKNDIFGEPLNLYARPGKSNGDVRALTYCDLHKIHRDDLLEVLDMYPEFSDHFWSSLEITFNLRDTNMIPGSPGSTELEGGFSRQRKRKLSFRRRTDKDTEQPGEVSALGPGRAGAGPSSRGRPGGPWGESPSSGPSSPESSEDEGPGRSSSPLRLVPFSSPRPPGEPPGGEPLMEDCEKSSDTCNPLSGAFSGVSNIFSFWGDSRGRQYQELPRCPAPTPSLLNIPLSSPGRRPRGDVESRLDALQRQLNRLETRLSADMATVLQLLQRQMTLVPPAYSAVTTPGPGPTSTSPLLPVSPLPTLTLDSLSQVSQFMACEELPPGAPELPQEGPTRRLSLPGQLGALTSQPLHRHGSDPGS

Turning to `CC[C@H](NC(=O)c1c([S@+](C)[O-])c(-c2ccccc2)nc2ccccc12)c1ccccc1`, the concentration for a half-maximal effect (EC50) at Neuromedin-K receptor came out at 3.7 nM. The Ratio EC50 in data set [1] is above 2700; in data set [2], 1860. The solubility (thermodynamic) in [3] was determined as 270 µM (≈ 116 µg/mL). Moreover, the Papp in the data set on MDR1 [4] was 28 ×10⁻⁶ cm/s. Further, the efflux ratio in the data set on MDR1 [5] amounted to 1.3. In data set [6], this compound yielded an intrinsic clearance (microsomal CLint) of 23 µL/min/mg. Moreover, the pH-dependent lipophilicity (logD) in data set [7] is 3. The INH in data set [8] is above 33 µM. Also, the Kp at 1 h in data set [9] came to 0.4. The bioavailability in data set [10] turned out to be 60%. Besides, the clearance in data set [11] stood at 60 mL/min/kg. Also, in data set [12], the half-life was 3 h. Also, the Activity result with Gerbillinae was “Dose-dependent effect”. For the same compound, the 50% effective dose (ED50) in the data set with Gerbillinae was 0.75 µmol/kg.

For `CC[C@H](NC(=O)c1c(C[S@+](C)[O-])c(-c2ccccc2)nc2ccccc12)c1ccccc1`, the EC50 at Neuromedin-K receptor was 5.3 nM. Also, the Ratio EC50 in data set [1] is above 660; in data set [2] it was 170. For the same compound, the thermodynamic solubility in [3] was found to be 53 µM (≈ 23.5 µg/mL). The apparent permeability (Papp) with MDR1 [4] is 9.9 ×10⁻⁶ cm/s. In addition, the efflux ratio in the data set on MDR1 [5] was found to be 3.7. Moreover, in [6], the microsomal CLint was found to be 8.4 µL/min/mg. In data set [7], this compound came in with a log distribution coefficient (logD) of 3.5. This compound also yielded an INH in [8] above 33 µM. Besides, the bioavailability in [13] is 89%. This compound registered a clearance in data set [14] of 2.3 mL/min/kg. In addition, the half-life in data set [15] was 6.7 h. The median effective dose (ED50) in the data set with Gerbillinae amounted to 2 µmol/kg.
